Active and inactive are the calls of the source. The rule behind the calls is not given here.
What was measured:
Mus musculus [1] = test: Toxicity in human HCT116 cells xenografted BALB/c nu mouse assessed as signs of organ toxicity at 60 mg/kg, po qd for 19 days; type: organism-based, HCT-116; design: dose 60 mg/kg, route oral; conditions: in vivo, 456 h
Mus musculus [2] = test: Toxicity in mouse H22 cells xenografted Kunming mouse assessed as change in body weight at 90 mg/kg, po qd for 19 days; type: organism-based; design: dose 90 mg/kg, route oral; conditions: in vivo, 456 h
PC-3 = test: Antiproliferative activity against human PC3 cells after 48 hrs by MTT assay; type: functional, cell-based; conditions: PC-3, 48 h
MDA-MB-231 [3] = test: Cell cycle arrest in human MDA-MB-231 cells assessed as accumulation at G1 phase at 0.5 uM after 48 hrs using propidium iodide staining by flow cytometric analysis; type: functional, cell-based
How it was run: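 MDA-MB-231 cells were seeded at 4 × 10^5 per well and incubated overnight, then treated for 48 h. Cells were fixed overnight in 70% ethanol phosphate buffer and washed twice with PBS. They were treated with DNase-free RNase A (1 mg/mL) for 30 min, then stained with propidium iodide for 30 min in the dark at room temperature. DNA content was read by FACScan flow cytometry.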

MDA-MB-231 [4] = test: Antitumor activity against human MDA-MB-231 cells xenografted in BALB/c nu mouse assessed as tumor growth inhibition at 60 mg/kg, ip qd for 19 days relative to control; type: functional; conditions: route intraperitoneal
How it was run: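 Female athymic BALB/c-nu mice, 5–6 weeks old, were inoculated subcutaneously in the right flank with RPMI1640/10% FBS-cultured tumor cells (5 × 10^6 for MDA-MB-231). At about 100 mm3 (~10 days), mice were randomized 6 per group and dosed orally or intraperitoneally for 19 days. Vehicle controls received PBS containing DMSO. TGI = (control − treated mean tumor weight)/control mean tumor weight, at end of treatment.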

Mus musculus [5] = test: Toxicity in human MDA-MB-231 cells xenografted BALB/c nu mouse assessed as change in body weight at 90 mg/kg, po qd for 19 days; type: organism-based; design: dose 90 mg/kg, route oral; conditions: in vivo, 456 h
How it was run: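 Female BALB/c-nu mice, 5–6 weeks old, bearing subcutaneous right-flank xenografts. Mice were randomized 6 per group at about 100 mm3 tumor size. Dosing was oral or intraperitoneal for 19 days; controls received an equal volume of PBS containing DMSO. Body weight was monitored regularly during treatment, and tumors were measured by caliper every three days.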

[6] = target: T1, Protein deacetylase HDAC6 (Homo sapiens, UniProt Q9UBN7); test: Inhibition of HDAC6 using Boc-Lys (acetyl)-AMC as substrate after 30 mins by fluorescence assay
T1 sequence (Q9UBN7 whole entry): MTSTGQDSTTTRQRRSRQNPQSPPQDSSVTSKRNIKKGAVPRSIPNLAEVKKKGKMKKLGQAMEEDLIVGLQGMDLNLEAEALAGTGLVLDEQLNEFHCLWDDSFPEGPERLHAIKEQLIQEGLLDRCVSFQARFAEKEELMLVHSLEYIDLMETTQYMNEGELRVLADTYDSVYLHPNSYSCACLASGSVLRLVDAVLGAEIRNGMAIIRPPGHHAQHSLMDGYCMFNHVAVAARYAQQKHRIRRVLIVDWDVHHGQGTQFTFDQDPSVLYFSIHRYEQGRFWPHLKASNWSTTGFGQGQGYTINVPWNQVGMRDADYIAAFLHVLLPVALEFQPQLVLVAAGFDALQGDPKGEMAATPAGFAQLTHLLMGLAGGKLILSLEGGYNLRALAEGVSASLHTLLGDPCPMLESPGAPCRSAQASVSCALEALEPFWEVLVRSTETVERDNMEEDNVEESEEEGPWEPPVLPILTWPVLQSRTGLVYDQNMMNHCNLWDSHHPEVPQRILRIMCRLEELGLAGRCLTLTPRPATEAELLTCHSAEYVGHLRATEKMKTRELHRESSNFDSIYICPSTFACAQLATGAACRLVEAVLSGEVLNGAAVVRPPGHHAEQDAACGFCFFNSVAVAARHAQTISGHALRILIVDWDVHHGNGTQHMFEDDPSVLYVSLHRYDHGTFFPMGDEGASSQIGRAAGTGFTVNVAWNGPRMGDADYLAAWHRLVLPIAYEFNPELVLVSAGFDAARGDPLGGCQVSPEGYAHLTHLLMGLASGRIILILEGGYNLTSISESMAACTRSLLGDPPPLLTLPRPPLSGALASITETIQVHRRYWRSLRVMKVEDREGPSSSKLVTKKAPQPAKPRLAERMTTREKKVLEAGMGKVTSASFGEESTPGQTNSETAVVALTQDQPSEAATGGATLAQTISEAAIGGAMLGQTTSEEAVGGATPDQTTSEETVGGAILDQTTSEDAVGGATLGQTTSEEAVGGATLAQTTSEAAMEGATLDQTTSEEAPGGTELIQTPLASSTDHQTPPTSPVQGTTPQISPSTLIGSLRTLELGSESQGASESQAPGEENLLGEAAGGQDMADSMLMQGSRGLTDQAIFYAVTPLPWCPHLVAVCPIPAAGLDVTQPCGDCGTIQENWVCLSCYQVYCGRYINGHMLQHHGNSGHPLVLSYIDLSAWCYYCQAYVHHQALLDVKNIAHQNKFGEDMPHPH
How it was run: (§1)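 Enzyme (HeLa nuclear extract, HDAC6 or HDAC8) preincubated 5 min with a series of compound concentrations. Fluorogenic Boc-Lys(acetyl)-AMC substrate then added and incubated 37 °C for 30 min. Reaction stopped with developer containing trypsin and TSA, 20 min at 37 °C. Fluorescence read at ex 390/em 460 nm. Inhibition taken relative to control wells; IC50 from regression of concentration/inhibition data.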

Histone deacetylase 8 = target: T2, Histone deacetylase 8 (Homo sapiens, UniProt Q9BY41); test: Inhibition of HDAC8 using Boc-Lys (acetyl)-AMC as substrate after 30 mins by fluorescence assay; how it was run: as §1
T2 sequence (Q9BY41 whole entry): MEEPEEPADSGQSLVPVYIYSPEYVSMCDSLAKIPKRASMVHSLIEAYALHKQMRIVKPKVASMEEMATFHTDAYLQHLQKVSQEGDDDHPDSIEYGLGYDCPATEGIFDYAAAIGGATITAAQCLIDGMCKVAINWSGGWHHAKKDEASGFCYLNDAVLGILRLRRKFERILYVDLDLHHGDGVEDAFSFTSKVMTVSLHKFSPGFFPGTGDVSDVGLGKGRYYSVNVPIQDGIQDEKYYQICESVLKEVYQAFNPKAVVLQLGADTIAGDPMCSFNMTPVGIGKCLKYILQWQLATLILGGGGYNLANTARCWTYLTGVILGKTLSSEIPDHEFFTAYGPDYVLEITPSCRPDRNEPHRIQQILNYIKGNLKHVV

MDA-MB-231 [7] = test: Antiproliferative activity against human MDA-MB-231 cells after 48 hrs by MTT assay; type: functional, cell-based; conditions: MDA-MB-231, 48 h
How it was run: (§2)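 Cells kept in RPMI1640 with 10% FBS at 37 °C, 5% CO2. Cells were passaged into 96-well plates the day before dosing and left ≥4 h before compound addition. Exposure was 48 h, then 0.5% MTT for 4 h. Formazan was extracted with DMSO for 15 min and read at 570 nm. IC50 was derived from inhibition ratios; mean of three experiments.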

NB-4 = test: Antiproliferative activity against human NB4 cells after 48 hrs by MTT assay; type: functional, cell-based; conditions: NB-4, 48 h; how it was run: as §2

Compound: CC[C@H](C)[C@H](NC(=O)CC(C)(C)C)C(=O)N1Cc2cc(OCC(=O)NO)ccc2C[C@H]1C(=O)Nc1ccc(OC)cc1
- Activity (Mus musculus [1]): Non-toxic
- Activity (Mus musculus [2]): Non-toxic
- IC50 (PC-3): 0.83 µM
- Activity (MDA-MB-231 [3]): Active
- inhibition in vivo at 60 mg/kg (MDA-MB-231 [4]; Mus musculus, MDA-MB-231, ip, 456 h, read-out: TGI): 45%
- T/C (MDA-MB-231 [4]): 62%
- Activity (Mus musculus [5]): Non-toxic
- IC50 [6]: 0.056 µM
- IC50 (Histone deacetylase 8): 0.146 µM
- IC50 (MDA-MB-231 [7]): 0.58 µM
- IC50 (NB-4): 2.69 µM
